Source: ChEMBL document CHEMBL3297677, “A new 9-alkyladenine-cyclic methylglyoxal diadduct activates wt- and F508del-cystic fibrosis transmembrane conductance regulator (CFTR) in vitro and in vivo” (Eur J Med Chem, 2014)
One block for each molecule: values may come before it. The source made the active and inactive calls. The rule behind the calls is not given here.

What was measured:
[1] = target: T1, Cystic fibrosis transmembrane conductance regulator (Homo sapiens, UniProt P13569); test: Activation of wild-type CFTR (unknown origin) expressed in forskolin-stimulated CHO cells assessed as increase in iodide efflux at 100 uM by gamma counting; format: cell-based
In short: (§1)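 Iodide efflux with a robotic system. Cells were loaded at 37 °C for 30 min in Krebs' solution with 1 mM KI and Na¹²⁵I so the label reached equilibrium. The first three aliquots (t0–t2) in cold Krebs' buffer gave the baseline, and compound medium was used for t3–t8. Residual radioactivity was extracted with 0.1 M NaOH/0.1% SDS and gamma-counted. Relative rate = k_peak − k_basal (min⁻¹), expressed as % of maximal activation. EC50 came from nonlinear regression.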
Target sequence in this assay (P13569 whole entry, looked up): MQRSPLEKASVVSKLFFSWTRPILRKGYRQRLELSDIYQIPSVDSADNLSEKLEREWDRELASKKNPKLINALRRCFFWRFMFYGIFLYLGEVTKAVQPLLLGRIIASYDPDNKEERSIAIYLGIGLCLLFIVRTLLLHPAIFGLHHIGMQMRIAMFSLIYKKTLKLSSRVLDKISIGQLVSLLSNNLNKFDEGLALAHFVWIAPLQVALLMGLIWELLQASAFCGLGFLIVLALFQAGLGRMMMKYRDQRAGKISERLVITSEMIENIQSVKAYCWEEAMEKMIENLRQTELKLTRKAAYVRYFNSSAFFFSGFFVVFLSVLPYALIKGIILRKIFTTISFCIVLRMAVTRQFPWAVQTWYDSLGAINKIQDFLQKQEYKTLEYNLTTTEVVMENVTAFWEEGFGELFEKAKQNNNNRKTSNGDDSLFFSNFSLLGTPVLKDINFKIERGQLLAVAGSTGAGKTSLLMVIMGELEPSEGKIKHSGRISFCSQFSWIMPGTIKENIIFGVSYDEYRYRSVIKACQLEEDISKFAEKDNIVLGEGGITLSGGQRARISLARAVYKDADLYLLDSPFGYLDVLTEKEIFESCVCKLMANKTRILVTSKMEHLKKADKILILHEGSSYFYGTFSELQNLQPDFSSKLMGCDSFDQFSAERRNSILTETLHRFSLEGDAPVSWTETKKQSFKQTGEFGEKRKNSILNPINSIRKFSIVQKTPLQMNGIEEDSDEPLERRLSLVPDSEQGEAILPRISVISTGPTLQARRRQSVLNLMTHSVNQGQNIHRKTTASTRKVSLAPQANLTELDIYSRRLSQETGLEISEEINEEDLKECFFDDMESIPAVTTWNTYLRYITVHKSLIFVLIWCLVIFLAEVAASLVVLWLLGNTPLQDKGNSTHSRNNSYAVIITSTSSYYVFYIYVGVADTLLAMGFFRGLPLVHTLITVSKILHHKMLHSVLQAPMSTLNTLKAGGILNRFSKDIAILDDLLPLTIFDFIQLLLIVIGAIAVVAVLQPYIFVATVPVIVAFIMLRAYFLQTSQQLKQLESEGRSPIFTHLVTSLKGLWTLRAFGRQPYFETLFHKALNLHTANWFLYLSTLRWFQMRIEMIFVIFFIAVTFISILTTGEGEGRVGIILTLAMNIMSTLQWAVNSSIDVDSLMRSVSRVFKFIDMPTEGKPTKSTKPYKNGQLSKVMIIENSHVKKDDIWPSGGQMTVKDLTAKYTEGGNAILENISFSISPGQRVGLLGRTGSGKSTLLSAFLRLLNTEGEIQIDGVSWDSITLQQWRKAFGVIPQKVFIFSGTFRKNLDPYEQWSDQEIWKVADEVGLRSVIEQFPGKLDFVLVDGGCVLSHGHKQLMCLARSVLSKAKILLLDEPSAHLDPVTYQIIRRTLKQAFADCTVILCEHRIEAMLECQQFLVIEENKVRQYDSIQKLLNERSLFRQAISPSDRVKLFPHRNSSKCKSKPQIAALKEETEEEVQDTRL

[2] = target: T1, Cystic fibrosis transmembrane conductance regulator; test: Activation of wild-type CFTR (unknown origin) expressed in forskolin-stimulated CHO cells assessed as increase in iodide efflux by gamma counting; format: cell-based; in short: as §1
Target sequence in this assay (P13569 whole entry): as the sequence (P13569 whole entry, looked up) above

CHO = test: Cytotoxicity against wild-type CFTR transfected CHO cells upto 300 uM after 24 hrs by MTT assay; format: cell-based, Cricetulus griseus; conditions: chinese hamster
In short: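 Wt-CFTR CHO cells were exposed for 24 h, and viability was read by MTT reduction to formazan. Controls were untreated cells and cells deprived of medium for 24 h.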

[3] = target: T1, Cystic fibrosis transmembrane conductance regulator; test: Activation of CFTR in forskolin-stimulated human MM39 cells by DiSBAC2(3) dye based fluorescence analysis; format: cell-based
In short: (§2)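 Human tracheal gland MM39 cells were imaged cell by cell with the potential-sensitive oxonol probe DiSBAC2(3) (ex 535 nm, em 560 nm). Signal is Fx = (Ft − F0)/F0 × 100 relative to the time of stimulus addition. Histograms show the stable fluorescence variation, as mean ± SEM. The CFTR inhibitor CFTRinh-172 was used at 1 µM. Runs were done with or without forskolin.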
Target sequence in this assay (P13569 whole entry, looked up): as above

[4] = target: T1, Cystic fibrosis transmembrane conductance regulator; test: Activation of CFTR in forskolin-stimulated human MM39 cells by DiSBAC2(3) dye based fluorescence analysis in presence of 1 uM CFTRinh-172; format: cell-based; in short: as §2
Target sequence in this assay (P13569 whole entry, looked up): as above

[5] = target: T1, Cystic fibrosis transmembrane conductance regulator; test: Activation of CFTR in human MM39 cells by DiSBAC2(3) dye based fluorescence analysis; format: cell-based; in short: as §2
Target sequence in this assay (P13569 whole entry, looked up): as above

[6] = target: T1, Cystic fibrosis transmembrane conductance regulator; test: Activation of CFTR in human MM39 cells by DiSBAC2(3) dye based fluorescence analysis in presence of 1 uM CFTRinh-172; format: cell-based; in short: as §2
Target sequence in this assay (P13569 whole entry, looked up): as above

[7] = system: Cystic fibrosis transmembrane conductance regulator (Homo sapiens), P13569 [F508del]; test: (§3) Activation of CFTR F508 deletion mutant in forskolin-stimulated and miglustat-corrected human […] cells assessed as increase in iodide efflux by gamma counting; format: cell-based; in short: as §1
Chain of Cystic fibrosis transmembrane conductance regulator (Homo sapiens), P13569 [F508del] (P13569 as listed by the source): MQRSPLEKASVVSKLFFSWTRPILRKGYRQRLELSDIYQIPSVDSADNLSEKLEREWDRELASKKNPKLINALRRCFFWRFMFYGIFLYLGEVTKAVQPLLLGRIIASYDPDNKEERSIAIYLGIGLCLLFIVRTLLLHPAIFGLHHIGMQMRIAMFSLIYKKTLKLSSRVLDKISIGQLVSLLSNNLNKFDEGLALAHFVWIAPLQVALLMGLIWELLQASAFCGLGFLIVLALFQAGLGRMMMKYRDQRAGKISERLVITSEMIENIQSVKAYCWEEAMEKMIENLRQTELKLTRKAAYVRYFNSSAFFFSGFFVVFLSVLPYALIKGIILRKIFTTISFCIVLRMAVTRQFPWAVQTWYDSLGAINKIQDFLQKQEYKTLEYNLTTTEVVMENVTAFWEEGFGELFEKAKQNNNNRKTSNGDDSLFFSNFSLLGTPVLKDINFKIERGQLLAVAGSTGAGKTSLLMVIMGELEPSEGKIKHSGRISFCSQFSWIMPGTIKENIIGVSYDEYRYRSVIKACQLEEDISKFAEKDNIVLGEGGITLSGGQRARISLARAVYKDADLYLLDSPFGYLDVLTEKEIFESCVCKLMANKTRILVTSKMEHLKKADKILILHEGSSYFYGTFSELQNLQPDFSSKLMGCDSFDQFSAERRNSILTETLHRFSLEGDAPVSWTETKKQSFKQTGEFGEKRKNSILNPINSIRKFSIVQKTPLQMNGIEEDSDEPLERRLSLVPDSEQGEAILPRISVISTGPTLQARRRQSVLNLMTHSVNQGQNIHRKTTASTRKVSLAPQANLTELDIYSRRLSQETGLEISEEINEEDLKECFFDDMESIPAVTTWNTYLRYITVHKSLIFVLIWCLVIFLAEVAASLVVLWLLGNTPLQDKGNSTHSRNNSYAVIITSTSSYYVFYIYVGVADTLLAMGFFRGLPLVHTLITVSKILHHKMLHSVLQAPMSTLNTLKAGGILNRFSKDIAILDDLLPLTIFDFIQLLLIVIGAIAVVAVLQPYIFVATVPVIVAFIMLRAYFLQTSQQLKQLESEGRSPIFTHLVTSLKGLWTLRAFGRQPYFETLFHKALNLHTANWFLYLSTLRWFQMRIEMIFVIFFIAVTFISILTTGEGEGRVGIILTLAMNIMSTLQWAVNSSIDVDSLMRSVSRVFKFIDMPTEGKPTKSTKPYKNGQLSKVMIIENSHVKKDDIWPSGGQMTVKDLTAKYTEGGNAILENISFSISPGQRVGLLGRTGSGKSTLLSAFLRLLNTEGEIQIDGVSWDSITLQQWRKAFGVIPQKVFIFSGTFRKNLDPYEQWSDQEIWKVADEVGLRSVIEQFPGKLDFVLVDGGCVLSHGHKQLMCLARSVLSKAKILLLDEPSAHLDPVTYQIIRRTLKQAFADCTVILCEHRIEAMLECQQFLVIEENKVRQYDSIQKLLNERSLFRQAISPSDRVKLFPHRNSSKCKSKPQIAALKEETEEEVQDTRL

[8] = target: Cystic fibrosis transmembrane conductance regulator (Homo sapiens, UniProt P13569, F508DEL); test: as §3; format: cell-based; in short: as §1
Chain of Cystic fibrosis transmembrane conductance regulator (Homo sapiens, UniProt P13569, F508DEL) (P13569 as listed by the source): as above

Rattus norvegicus [9] = test: Effect on salivary secretion in male Wistar rat assessed as net weight of saliva secreted at 30 uM, sc followed by treatment with 1 mM cholinergic inhibitor atropine; format: functional, organism-based
In short: (§4)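 Male Wistar rats (250–300 g) were held supine. Basal secretion was blocked with atropine (1 mM). Saline containing 1 mM atropine plus compound (30 µM), isoprenaline (10 µM) or both was then injected subcutaneously into the cheek. Saliva was collected on paper pieces changed every 4 min and weighed. Secretion rate = saliva weight / collection time (min) / body weight (g).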

Rattus norvegicus [10] = test: Potentiation of isprenaline-induced salivary secretion in male Wistar rat assessed as net weight of saliva secreted at 30 uM, sc followed by treatment with 1 mM cholinergic inhibitor atropine; format: functional, organism-based; in short: as §4

Activity [1]: inactive
SMILES: CC(C)n1cnc2c1N=CN1C2=N[C@](C)(C(=O)O)[C@@H](O)[C@@]1(C)O

EC50 [2]: 2.1 µM
SMILES: C=CCn1cnc2c1N=CN1C2=N[C@](C)(C(=O)O)[C@H](O)[C@]1(C)O

Activity [1]: inactive
SMILES: CCn1cnc2c1N=CN1C2=N[C@](C)(C(=O)O)[C@@H](O)[C@@]1(C)O

Activity [1]: inactive
SMILES: C[C@]1(C(=O)O)N=C2c3ncn(CCCO)c3N=CN2[C@](C)(O)[C@@H]1O

Activity [1]: inactive
SMILES: Cn1cnc2c1N=CN1C2=N[C@](C)(C(=O)O)[C@@H](O)[C@@]1(C)O

Activity [1]: inactive
SMILES: C[C@]1(C(=O)O)N=C2c3ncn(Cc4ccccc4)c3N=CN2[C@](C)(O)[C@@H]1O

Activity [1]: inactive
SMILES: CCCCn1cnc2c1N=CN1C2=N[C@](C)(C(=O)O)[C@@H](O)[C@@]1(C)O

Activity [1]: inactive
SMILES: C#CCn1cnc2c1N=CN1C2=N[C@](C)(C(=O)O)[C@@H](O)[C@@]1(C)O

Activity [1]: inactive
SMILES: C[C@]1(C(=O)O)N=C2c3ncn(CCCc4ccccc4)c3N=CN2[C@](C)(O)[C@@H]1O

Activity [1]: Active
EC50 [2]: 7.5 µM
Activity [3]: Active
Activity [4]: inactive
Activity [5]: Active
Activity [6]: inactive
Activity [7]: Dose-dependent effect
EC50 [8]: 104 µM
SMILES: C=CCn1cnc2c1N=CN1C2=N[C@](C)(C(=O)O)[C@@H](O)[C@@]1(C)O
Activity (CHO): Non-toxic
Activity (Rattus norvegicus [9]): inactive
Activity (Rattus norvegicus [10]): Active
